Results collected from several papers.
Compare with care: the assays were run in different laboratories.
Target: Sodium-dependent serotonin transporter (SLC6A4, Homo sapiens, UniProt P31645)

CNc1nc2cc(OCCCCN3CCC(c4cccc(Cl)c4Cl)CC3)ccc2s1
Ki (ligand displacement, radioligand): 0.062 µM

CCn1c(-c2nc3cc(C(=O)N4CCC[C@@H](N)C4)cc(OC)c3n2C)cc2cccnc21
IC50 (transporter uptake): 39.8 µM

Cc1ccc2cccc(N3CCN(CCCCOc4ccc5sc(C(C)C)nc5c4)CC3)c2n1
Ki (ligand displacement, radioligand): 0.48 µM

CCn1c(-c2nc3ccc(C(=O)N4CCCC(N)C4)cc3n2C)cc2ccccc21 (stereo not shown)
IC50 (transporter uptake): 20 µM

CC(C)c1nc2cc(OCCCCN3CCN(c4cccc5c4OCCO5)CC3)ccc2s1
Ki (ligand displacement, radioligand): 0.33 µM

CCN(CC)c1ccc(C2Nc3ccc(C(=O)c4ccccc4)cc3NC3=C2C(=O)CC(C)(C)C3)cc1 (stereo not shown)
Ki (cell-free assay, radioligand): > 10 µM

CCCCN1CCC(COC(=O)c2ccc(N)c(OCF)c2)CC1
Ki (cell-free assay, radioligand): > 10 µM

CC(=O)N1C[C@H](CCN2CCC(c3c[nH]c4cc(Cl)ccc34)CC2)c2ccccc21
IC50 (ligand displacement, radioligand; cell membranes): 0.36 µM

CCCOC(=O)[C@@]12C[C@@H]1[C@@H](n1cnc3c(NC)nc(C#Cc4ccc(Cl)s4)nc31)[C@H](O)[C@@H]2O
Ki (ligand displacement, radioligand; cell membranes): > 10 µM

CCC(C)C(=O)[C@]12C(=O)[C@](CC=C(C)C)(C[C@H](CC=C(C)C)[C@@]1(C)CCC=C(C)C)C(=O)C(CC=C(C)C)=C2O (stereo partly shown)
Ki (ligand displacement, radioligand; cell membranes): 34 µM
